Source: the RNAGym collection of RNA variant scans (doi:10.1038/s41586-018-0170-7)

B1: tRNA (parent)
chain: GUUCCGUUGGCGUAAUGGUAACGCGUCUCCCUCCUAAGGAGAAGACUGCGGGUUCGAGUCCCGUACGGAACG

Variants of: B1
Test: yeast fitness, log relative to wild type (ln ratio); higher = fitter; tRNA-Arg(CCU), competitive growth, 37 C, 1 M NaCl
Summary of the method: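 Two independent transformations put a combinatorial tRNA-Arg(CCU) variant library on a HIS3 centromeric plasmid into BY4742 lacking the chromosomal gene. Pools were grown in SC-HIS at 30 °C for 4 generations, then in SC-HIS 1M NaCl at 37 °C for ~6.5 generations (~26.5 h), with three outputs taken per input. Fitness compares a genotype's generations with the wild type's as a natural log ratio. Those generations are OD-scaled log2 output/input frequencies, inverse-variance weighted across replicates, from 125 bp paired-end Illumina counts.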
In the case of U2C A43C C66A A69G A70G, the “yeast fitness (ln)” value is reported as -0.186. In the case of U2G G6U C27U C46U A70G, the “yeast fitness (ln)” value is reported as -0.156. For U2C G6U C27U C46U C66A A69G A70U, the “yeast fitness (ln)” value was -0.114. In the case of G1A U2G G6U A43C C46U A69G C71U, the “yeast fitness (ln)” value is reported as -0.393. For G1A G6A C27U A43C C66U A70U, the “yeast fitness (ln)” value was -0.304. For A69G A70G, the “yeast fitness (ln)” value was -0.0138. In the case of U2G G6A C27U C46U C71U, the “yeast fitness (ln)” value is reported as -0.128. In the case of G6U C27U A43C C46U C66U A69G A70U, the “yeast fitness (ln)” value is reported as -0.416. With U2C G6A A43C A70G the “yeast fitness (ln)” value was -0.231. For C27U A69G C71U, the “yeast fitness (ln)” value was -0.113. With U2C G6A C27U A43C C46U C66U the “yeast fitness (ln)” value was -0.0567. In the case of C46U C66A A69G A70G, the “yeast fitness (ln)” value is reported as -0.0653. For U2C C46U C66U A69G A70U C71U, the “yeast fitness (ln)” value was -0.359. For G1A U2G G6U C46U C66U A70G, the “yeast fitness (ln)” value was -0.238. With G1A U2G G6U C27U A43C C66A A70U C71U the “yeast fitness (ln)” value was -0.433. For C27U C46U C66U A69G, the “yeast fitness (ln)” value was -0.521. For G1A G6A C27U A43C C66U A70G, the “yeast fitness (ln)” value was -0.431. For U2C C46U A70G, the “yeast fitness (ln)” value was 0.000328. With G1A C27U A43C A69G A70U C71U the “yeast fitness (ln)” value was -0.406. With U2G G6A A43C C66U A69G C71U the “yeast fitness (ln)” value was -0.284. In the case of U2C C27U C66U, the “yeast fitness (ln)” value is reported as -0.0757. For G1A G6U C27U C66A A69G A70U C71U, the “yeast fitness (ln)” value was -0.223. In the case of C27U A70G, the “yeast fitness (ln)” value is reported as -0.037. In the case of U2C A43C C46U A70U C71U, the “yeast fitness (ln)” value is reported as -0.0761. For U2C A43C C46U C66A A69G A70G C71U, the “yeast fitness (ln)” value was -0.097. With U2C C27U A43C C66U C71U the “yeast fitness (ln)” value was -0.311. With G6U A43C C66U A69G A70U C71U the “yeast fitness (ln)” value was -0.393. With G6A C27U C66U A69G C71U the “yeast fitness (ln)” value was -0.594. For U2G A43C C66A A70U, the “yeast fitness (ln)” value was -0.0996. In the case of G1A G6U C27U A43C A70G, the “yeast fitness (ln)” value is reported as -0.439. In the case of U2C C46U C66A, the “yeast fitness (ln)” value is reported as -0.0347. In the case of U2C G6U A43C C66A A69G A70U, the “yeast fitness (ln)” value is reported as -0.338. For G6A C27U C46U C71U, the “yeast fitness (ln)” value was -0.176. With G1A U2C C66U A70G C71U the “yeast fitness (ln)” value was 0.00307. For G1A U2C G6A A70G C71U, the “yeast fitness (ln)” value was -0.0357. With C27U C46U C66A A69G A70U the “yeast fitness (ln)” value was -0.104. In the case of G1A U2G G6U C27U A43C C66A A69G A70G C71U, the “yeast fitness (ln)” value is reported as -0.461. In the case of U2C C27U C66U A69G A70U, the “yeast fitness (ln)” value is reported as -0.188. In the case of U2G G6A C66U A69G A70G C71U, the “yeast fitness (ln)” value is reported as -0.161. In the case of U2C C27U C46U C66A A70G, the “yeast fitness (ln)” value is reported as -0.137. In the case of G1A U2C G6A C46U A70U, the “yeast fitness (ln)” value is reported as -0.0702. In the case of C46U C66U A69G A70G, the “yeast fitness (ln)” value is reported as -0.216. For G6U C27U C66A A70U, the “yeast fitness (ln)” value was -0.17. With U2G C27U A43C A69G A70G C71U the “yeast fitness (ln)” value was -0.204. With U2G G6U C27U C66A A69G A70G the “yeast fitness (ln)” value was -0.145. With G1A U2G G6A C27U A43C C66U A70U C71U the “yeast fitness (ln)” value was -0.536. In the case of G1A U2G G6U, the “yeast fitness (ln)” value is reported as -0.102. With U2G G6U A43C C46U C71U the “yeast fitness (ln)” value was -0.198. With C27U the “yeast fitness (ln)” value was -0.0106. With G1A C66A A70G C71U the “yeast fitness (ln)” value was -0.0638. For G1A G6U C27U C46U C66U A69G A70U C71U, the “yeast fitness (ln)” value was -0.4. In the case of U2G G6A A43C C46U C66A A70G C71U, the “yeast fitness (ln)” value is reported as -0.139. In the case of U2G G6U A43C C46U A70U, the “yeast fitness (ln)” value is reported as -0.337. For G6U C27U C46U C66U A70U, the “yeast fitness (ln)” value was -0.19. With G1A U2G G6U C46U C66A A69G A70U the “yeast fitness (ln)” value was -0.0992. With U2C G6U A43C A70G the “yeast fitness (ln)” value was -0.188. In the case of G1A U2C G6U A43C C46U A69G A70U C71U, the “yeast fitness (ln)” value is reported as -0.343. With G6U C27U C66U A69G A70U the “yeast fitness (ln)” value was -0.329. For G1A U2G A43C A70G, the “yeast fitness (ln)” value was -0.108. In the case of G1A U2C C46U A70G, the “yeast fitness (ln)” value is reported as -0.014. With C27U A43C C46U A70G C71U the “yeast fitness (ln)” value was -0.209. With C27U C46U C66U A69G A70G C71U the “yeast fitness (ln)” value was -0.166. With G1A U2G C27U C46U C66A the “yeast fitness (ln)” value was -0.0584. For U2C C27U A43C C66U A70G, the “yeast fitness (ln)” value was -0.232. For G1A G6A C27U A43C C46U C66U A69G A70U C71U, the “yeast fitness (ln)” value was -0.477. In the case of G1A U2G G6A C46U A69G A70G C71U, the “yeast fitness (ln)” value is reported as -0.162. For U2C G6A C27U C46U A69G A70G C71U, the “yeast fitness (ln)” value was -0.331. For G1A U2G C27U C46U A69G A70G C71U, the “yeast fitness (ln)” value was -0.292. With U2G G6U C27U C46U C66A A69G A70G the “yeast fitness (ln)” value was -0.214. In the case of G6A A43C A69G A70G C71U, the “yeast fitness (ln)” value is reported as -0.305. With U2C A70G C71U the “yeast fitness (ln)” value was -0.013. For G1A U2G G6A C46U C66U, the “yeast fitness (ln)” value was -0.13. For U2C G6U C46U C66U A70G C71U, the “yeast fitness (ln)” value was -0.0117. With G6U C27U C46U A69G A70U the “yeast fitness (ln)” value was -0.292. With G1A G6A C46U A70U the “yeast fitness (ln)” value was -0.103. With G1A U2G C27U A43C C46U C66A A69G A70G the “yeast fitness (ln)” value was -0.146. With G1A G6A C27U A43C C46U A69G A70G the “yeast fitness (ln)” value was -0.265. With U2G G6A C27U A43C C46U A70G the “yeast fitness (ln)” value was -0.145. In the case of G1A U2G C27U A43C C66U A69G A70U, the “yeast fitness (ln)” value is reported as -0.363. For G1A A43C C46U C66U A70G, the “yeast fitness (ln)” value was -0.1. With U2G G6U C27U A70U C71U the “yeast fitness (ln)” value was -0.227. In the case of G1A U2C A43C C46U A70G, the “yeast fitness (ln)” value is reported as -0.00269. In the case of G1A U2C G6U C46U C66U A69G A70G, the “yeast fitness (ln)” value is reported as -0.183.
